According to ChEMBL document CHEMBL1123109, “Alkyl esters of 3-adenin-9-yl-2-hydroxypropanoic acid: a new class of broad-spectrum antiviral agents” (1985):
In brackets after ≈: the same amount, converted by molar mass.

Key:
Type in all cases: functional
[1] = system: Mammalian orthoreovirus 1; experiment: Inhibition of Reo virus-1 induced cytopathicity in vero cells.
Oryctolagus cuniculus [2] = species on record: Oryctolagus cuniculus; experiment: Inhibitory effects on DNA, RNA, and Protein synthesis in rabbit kidney cells was evaluated for incorporation of [methyl-3H]dThd]; settings: read-out: ID50 (the source's name)
Measles morbillivirus = experiment: Inhibition of Measles virus induced cytopathicity in vero cells.
[3] = system: Vesicular stomatitis virus; experiment: Inhibition of Vesicular stomatitis virus induced cytopathicity in RK13 cells.
Summary of the method: (§1)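 Vesicular stomatitis virus was inoculated at 100 CCID50 (100× the dose infecting 50% of cells) in each cell type: human embryonic skin-muscle fibroblasts, LR-strain trisomy-21 fibroblasts, HEp-2, CV-1, BS-C-1, Balb/3T3, RK13, human kidney, HeLa and Vero. CPE was read at 1–2 days in every cell type, once complete in untreated infected controls. The MIC is the concentration giving a 50% reduction in cytopathogenicity.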

[4] = system: Vesicular stomatitis virus; experiment: Inhibition of Vesicular stomatitis virus induced cytopathicity in BALB/3T3 cells.; settings: in Mus musculus; summary of the method: as §1
[5] = system: Vesicular stomatitis virus; experiment: Inhibition of Vesicular stomatitis virus induced cytopathicity in BS-C-1 cells.; summary of the method: as §1
[6] = system: Vesicular stomatitis virus; experiment: Inhibition of Vesicular stomatitis virus induced cytopathicity in CV-1 cells.; summary of the method: as §1
[7] = system: Vesicular stomatitis virus; experiment: Inhibition of Vesicular stomatitis virus induced cytopathicity in PRK cells.
Poliovirus 1 = experiment: Inhibition of polio virus 1 induced cytopathicity in HeLa cells.; settings: Enterovirus C
HK [8] = experiment: Minimum inhibitory concentration which is required to reduce virus-induced cytopathogenicity by 50% against Vesicular stomatitis virus in human kidney,; summary of the method: as §1
Human respirovirus 3 = experiment: Inhibition of parainfluenza virus-3 induced cytopathicity in vero cells.
Sindbis virus = experiment: Inhibition of Sindbis virus induced cytopathicity in vero cells.
Human alphaherpesvirus 1 = experiment: Inhibition of HSV-1 induced cytopathicity in PRK cells.
Coxsackievirus B4 = experiment: Inhibition of Coxsackie B4 virus induced cytopathicity in HeLa cells.; settings: Enterovirus B
Vero = experiment: Cytotoxic concentration against Vero cells.; settings: Chlorocebus sabaeus
Summary of the method: (§2)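 Uninfected cells were incubated with compound for the same duration as the matching antiviral assay. The minimum cytotoxic concentration is the lowest one causing a microscopically detectable change in normal cell morphology.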

[9] = system: Vesicular stomatitis virus; experiment: Inhibition of Vesicular stomatitis virus induced cytopathicity in E6SM cells.; summary of the method: as §1
HeLa = experiment: Cytotoxic concentration against HeLa cells.; settings: Homo sapiens; summary of the method: as §2
[10] = system: Vesicular stomatitis virus; experiment: Inhibition of Vesicular stomatitis virus induced cytopathicity in HeLa cells.; summary of the method: as §1
Vaccinia virus = experiment: Inhibition of Vaccinia virus induced cytopathicity in PRK cells.; settings: Orthopoxvirus vaccinia
Oryctolagus cuniculus [11] = species on record: Oryctolagus cuniculus; experiment: Inhibitory effects on DNA, RNA, and Protein synthesis in rabbit kidney cells was evaluated for incorporation of [5-3H]-Urd; settings: read-out: ID50 (the source's name)
[12] = system: Vesicular stomatitis virus; experiment: Inhibition of Vesicular stomatitis virus induced cytopathicity in T-21 cells.; summary of the method: as §1
PRK = experiment: Cytotoxic concentration against PRK cells.; settings: Oryctolagus cuniculus; summary of the method: as §2
Oryctolagus cuniculus [13] = species on record: Oryctolagus cuniculus; experiment: Inhibitory effects on DNA, RNA, and Protein synthesis in rabbit kidney cells was evaluated for incorporation of [4,5-3H]leucine; settings: read-out: ID50 (the source's name)
[14] = system: Vesicular stomatitis virus; experiment: Inhibition of Vesicular stomatitis virus induced cytopathicity in HEp-2 cells.; summary of the method: as §1
[15] = system: Vesicular stomatitis virus; experiment: Inhibition of Vesicular stomatitis virus induced cytopathicity in Vero cells.; summary of the method: as §1
HK [16] = experiment: Minimum inhibitory concentration which is required to reduce virus-induced cytopathogenicity by 50% against Vesicular stomatitis virus in human kidney (HK) cells; summary of the method: as §1

SMILES	MIC [1]	IC50 (Oryctolagus cuniculus [2])	MIC (Measles morbillivirus)	MIC [3]	MIC [4]	MIC [5]	MIC [7]	MIC (Poliovirus 1)	MIC (Human respirovirus 3)	MIC (Sindbis virus)	MIC (Human alphaherpesvirus 1)	MIC (Coxsackievirus B4)	MCC (Vero)	MIC [9]	MCC (HeLa)	MIC [10]	MIC (Vaccinia virus)	IC50 (Oryctolagus cuniculus [11])	MCC (PRK)	IC50 (Oryctolagus cuniculus [13])	further results
CC(C)CCOC(=O)C(O)Cn1cnc2c(N)ncnc21 (stereo not drawn)	30 µg/mL (≈ 102 µM)	114 µg/mL (≈ 389 µM)	12 µg/mL (≈ 40.9 µM)	100 µg/mL (≈ 341 µM)	200 µg/mL (≈ 682 µM)	70 µg/mL (≈ 239 µM)	3 µg/mL (≈ 10.2 µM)	> 400 µg/mL	> 200 µg/mL	200 µg/mL (≈ 682 µM)	> 400 µg/mL	> 400 µg/mL	400 µg/mL	2 µg/mL (≈ 6.82 µM)	400 µg/mL	3 µg/mL (≈ 10.2 µM)	10 µg/mL (≈ 34.1 µM)	29 µg/mL (≈ 98.9 µM)	400 µg/mL	228 µg/mL (≈ 777 µM)	MIC [6]: 200 µg/mL (≈ 682 µM); MIC (HK [8]): 10 µg/mL (≈ 34.1 µM); MIC [12]: 1 µg/mL (≈ 3.41 µM); MIC [14]: 1 µg/mL (≈ 3.41 µM); MIC [15]: 15 µg/mL (≈ 51.1 µM)
CCCCCOC(=O)C(O)Cn1cnc2c(N)ncnc21 (stereo not drawn)	30 µg/mL (≈ 102 µM)	151 µg/mL (≈ 515 µM)	70 µg/mL (≈ 239 µM)	100 µg/mL (≈ 341 µM)	> 200 µg/mL	100 µg/mL (≈ 341 µM)	10 µg/mL (≈ 34.1 µM)	> 400 µg/mL	70 µg/mL (≈ 239 µM)	200 µg/mL (≈ 682 µM)	> 200 µg/mL	> 400 µg/mL	200 µg/mL	3 µg/mL (≈ 10.2 µM)	> 400 µg/mL	10 µg/mL (≈ 34.1 µM)	70 µg/mL (≈ 239 µM)	21 µg/mL (≈ 71.6 µM)	200 µg/mL	215 µg/mL (≈ 733 µM)	MIC [6]: 300 µg/mL (≈ 1020 µM); MIC (HK [8]): 20 µg/mL (≈ 68.2 µM); MIC [12]: 1 µg/mL (≈ 3.41 µM); MIC [14]: 2 µg/mL (≈ 6.82 µM); MIC [15]: 20 µg/mL (≈ 68.2 µM)
COC(=O)C(O)Cn1cnc2c(N)ncnc21 (stereo not drawn)	200 µg/mL (≈ 843 µM)	> 400 µg/mL	40 µg/mL (≈ 169 µM)	1 µg/mL (≈ 4.22 µM)	300 µg/mL (≈ 1260 µM)	150 µg/mL (≈ 632 µM)	3 µg/mL (≈ 12.6 µM)	> 400 µg/mL	20 µg/mL (≈ 84.3 µM)	> 400 µg/mL	> 400 µg/mL	> 400 µg/mL	> 400 µg/mL	30 µg/mL (≈ 126 µM)	> 400 µg/mL	70 µg/mL (≈ 295 µM)	7 µg/mL (≈ 29.5 µM)	350 µg/mL (≈ 1480 µM)	> 400 µg/mL	> 400 µg/mL	MIC [14]: 3 µg/mL (≈ 12.6 µM); MIC [15]: > 400 µg/mL; MIC (HK [16]): > 400 µg/mL
CCCCOC(=O)C(O)Cn1cnc2c(N)ncnc21 (stereo not drawn)	150 µg/mL (≈ 537 µM)	> 253 µg/mL	25 µg/mL (≈ 89.5 µM)	100 µg/mL (≈ 358 µM)	200 µg/mL (≈ 716 µM)	150 µg/mL (≈ 537 µM)	3 µg/mL (≈ 10.7 µM)	> 400 µg/mL	70 µg/mL (≈ 251 µM)	150 µg/mL (≈ 537 µM)	> 200 µg/mL	> 400 µg/mL	200 µg/mL	7 µg/mL (≈ 25.1 µM)	400 µg/mL	15 µg/mL (≈ 53.7 µM)	3 µg/mL (≈ 10.7 µM)	102 µg/mL (≈ 365 µM)	200 µg/mL	> 381 µg/mL	MIC [6]: 300 µg/mL (≈ 1070 µM); MIC (HK [8]): 50 µg/mL (≈ 179 µM); MIC [12]: 2 µg/mL (≈ 7.16 µM); MIC [14]: 2 µg/mL (≈ 7.16 µM); MIC [15]: 30 µg/mL (≈ 107 µM)
